Results published in ChEMBL document CHEMBL2021818, “Novel desosamine-modified 14- and 15-membered macrolides without antibacterial activity” (2012).
In brackets after ≈: the same amount, converted by molar mass.

Tests used:
Assay type in all cases: functional
Streptococcus pneumoniae = assay: Antibacterial activity against Streptococcus pneumoniae ATCC […] after 24 hrs at 37 degC by CLSI protocol based microdilution method
How it was run: (§1)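 Macrolide-susceptible strains, broth microdilution MIC per CLSI. Media: Mueller–Hinton broth (MHB) for S. aureus and M. catarrhalis, MHB plus 5% horse serum for streptococci, Haemophilus test medium for H. influenzae. Compounds dissolved in DMF (5 mg/mL stock) and serially twofold diluted in medium over 64 to 0.125 µg/mL. MIC read after 24 h incubation at 37 °C.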

Moraxella catarrhalis = assay: Antibacterial activity against Moraxella catarrhalis ATCC 23246 after 24 hrs at 37 degC by CLSI protocol based microdilution method; settings: ATCC 23246, 24 h; how it was run: as §1
Haemophilus influenzae = assay: Antibacterial activity against Haemophilus influenzae ATCC 49247 after 24 hrs at 37 degC by CLSI protocol based microdilution method; settings: ATCC 49247, 24 h; how it was run: as §1
Streptococcus pyogenes = assay: Antibacterial activity against Streptococcus pyogenes ATCC 700294 after 24 hrs at 37 degC by CLSI protocol based microdilution method; settings: ATCC 700294, 24 h; how it was run: as §1
Staphylococcus aureus = assay: Antibacterial activity against Staphylococcus aureus ATCC 13709 after 24 hrs at 37 degC by CLSI protocol based microdilution method; settings: ATCC 13709, 24 h; how it was run: as §1

Structure (SMILES) | MIC (Streptococcus pneumoniae) | MIC (Moraxella catarrhalis) | MIC (Haemophilus influenzae) | MIC (Streptococcus pyogenes) | MIC (Staphylococcus aureus)
CC[C@H]1OC(=O)[C@H](C)[C@@H](O[C@H]2C[C@@](C)(OC)[C@@H](O)[C@H](C)O2)[C@H](C)[C@@H](O[C@@H]2O[C@H](C)C[C@H](NC)[C@H]2O)[C@](C)(OC)C[C@@H](C)C(=O)N[C@H](C)[C@@H](O)[C@]1(C)O | 32 mg/L (≈ 42.7 µM) | 16 mg/L (≈ 21.4 µM) | > 64 mg/L | 64 mg/L (≈ 85.5 µM) | > 64 mg/L
CC[C@H]1OC(=O)[C@H](C)[C@@H](O[C@H]2C[C@@](C)(OC)[C@@H](O)[C@H](C)O2)[C@H](C)[C@@H](O[C@@H]2O[C@H](C)C[C@H](NC)[C@H]2O)[C@](C)(OC)C[C@@H](C)C(=O)[C@H](C)[C@@H](O)[C@]1(C)O | < 0.25 mg/L | 2 mg/L (≈ 2.73 µM) | > 64 mg/L | < 0.25 mg/L | 4 mg/L (≈ 5.45 µM)
CC[C@H]1OC(=O)[C@H](C)[C@@H](O[C@H]2C[C@@](C)(OC)[C@@H](O)[C@H](C)O2)[C@H](C)[C@@H](O[C@@H]2O[C@H](C)C[C@H](NC)[C@H]2O)[C@](C)(O)C[C@@H](C)CN(C)[C@H](C)[C@@H](O)[C@]1(C)O | 2 mg/L (≈ 2.72 µM) | 2 mg/L (≈ 2.72 µM) | > 64 mg/L | 2 mg/L (≈ 2.72 µM) | 16 mg/L (≈ 21.8 µM)
CC[C@H]1OC(=O)[C@H](C)[C@@H](O[C@H]2C[C@@](C)(OC)[C@@H](O)[C@H](C)O2)[C@H](C)[C@@H](O[C@@H]2O[C@H](C)C[C@H](N)[C@H]2O)[C@](C)(OC)C[C@@H](C)C(=O)N[C@H](C)[C@@H](O)[C@]1(C)O | > 64 mg/L | > 64 mg/L | > 64 mg/L | > 64 mg/L | > 64 mg/L
CC[C@H]1OC(=O)[C@H](C)[C@@H](O[C@H]2C[C@@](C)(OC)[C@@H](O)[C@H](C)O2)[C@H](C)[C@@H](O[C@@H]2O[C@H](C)C[C@H](N)[C@H]2O)[C@](C)(OC)C[C@@H](C)C(=O)[C@H](C)[C@@H](O)[C@]1(C)O | 2 mg/L (≈ 2.78 µM) | 16 mg/L (≈ 22.2 µM) | > 64 mg/L | 2 mg/L (≈ 2.78 µM) | > 64 mg/L
CC[C@H]1OC(=O)[C@H](C)[C@@H](O[C@H]2C[C@@](C)(OC)[C@@H](O)[C@H](C)O2)[C@H](C)[C@@H](O[C@@H]2O[C@H](C)C[C@H](N)[C@H]2O)[C@](C)(O)C[C@@H](C)CN(C)[C@H](C)[C@@H](O)[C@]1(C)O | 4 mg/L (≈ 5.55 µM) | 8 mg/L (≈ 11.1 µM) | 64 mg/L (≈ 88.8 µM) | 32 mg/L (≈ 44.4 µM) | > 64 mg/L
CC[C@H]1OC(=O)[C@H](C)[C@@H](O[C@H]2C[C@@](C)(OC)[C@@H](O)[C@H](C)O2)[C@H](C)[C@@H](O[C@@H]2O[C@H](C)C[C@@H]3NC(=O)O[C@@H]23)[C@](C)(OC)C[C@@H](C)C(=O)N[C@H](C)[C@@H](O)[C@]1(C)O | > 64 mg/L | > 64 mg/L | > 64 mg/L | > 64 mg/L | > 64 mg/L
CC[C@H]1OC(=O)[C@H](C)[C@@H](O[C@H]2C[C@@](C)(OC)[C@@H](O)[C@H](C)O2)[C@H](C)[C@@H](O[C@@H]2O[C@H](C)C[C@@H]3NC(=O)O[C@@H]23)[C@](C)(OC)C[C@@H](C)C(=O)[C@H](C)[C@@H](O)[C@]1(C)O | > 64 mg/L | > 64 mg/L | > 64 mg/L | > 64 mg/L | > 64 mg/L
CC[C@H]1OC(=O)[C@H](C)[C@@H](O[C@H]2C[C@@](C)(OC)[C@@H](O)[C@H](C)O2)[C@H](C)[C@@H](O[C@@H]2O[C@H](C)C[C@@H]3NC(=O)O[C@@H]23)[C@](C)(O)C[C@@H](C)CN(C)[C@H](C)[C@@H](O)[C@]1(C)O | > 64 mg/L | > 64 mg/L | > 64 mg/L | > 64 mg/L | > 64 mg/L
CC[C@H]1OC(=O)[C@H](C)[C@@H](O[C@H]2C[C@@](C)(OC)[C@@H](O)[C@H](C)O2)[C@H](C)[C@@H](O[C@@H]2O[C@H](C)C[C@H]3[C@H]2OC(=O)N3C)[C@](C)(OC)C[C@@H](C)C(=O)N[C@H](C)[C@@H](O)[C@]1(C)O | > 64 mg/L | > 64 mg/L | > 64 mg/L | > 64 mg/L | > 64 mg/L
CC[C@H]1OC(=O)[C@H](C)[C@@H](O[C@H]2C[C@@](C)(OC)[C@@H](O)[C@H](C)O2)[C@H](C)[C@@H](O[C@@H]2O[C@H](C)C[C@H]3[C@H]2OC(=O)N3C)[C@](C)(OC)C[C@@H](C)C(=O)[C@H](C)[C@@H](O)[C@]1(C)O | > 64 mg/L | > 64 mg/L | > 64 mg/L | > 64 mg/L | > 64 mg/L
CC[C@H]1OC(=O)[C@H](C)[C@@H](O[C@H]2C[C@@](C)(OC)[C@@H](O)[C@H](C)O2)[C@H](C)[C@@H](O[C@@H]2O[C@H](C)C[C@H]3[C@H]2OC(=O)N3C)[C@](C)(O)C[C@@H](C)CN(C)[C@H](C)[C@@H](O)[C@]1(C)O | > 64 mg/L | > 64 mg/L | > 64 mg/L | > 64 mg/L | > 64 mg/L
CC[C@H]1OC(=O)[C@H](C)[C@@H](O[C@H]2C[C@@](C)(OC)[C@@H](O)[C@H](C)O2)[C@H](C)[C@@H](O[C@@H]2O[C@H](C)C[C@H]3[C@H]2OC(=O)N3CC)[C@](C)(OC)C[C@@H](C)C(=O)N[C@H](C)[C@@H](O)[C@]1(C)O | > 64 mg/L | > 64 mg/L | > 64 mg/L | > 64 mg/L | > 64 mg/L
CCCN1C(=O)O[C@H]2[C@H](O[C@@H]3[C@@H](C)[C@H](O[C@H]4C[C@@](C)(OC)[C@@H](O)[C@H](C)O4)[C@@H](C)C(=O)O[C@H](CC)[C@@](C)(O)[C@H](O)[C@@H](C)NC(=O)[C@H](C)C[C@@]3(C)OC)O[C@H](C)C[C@@H]21 | > 64 mg/L | > 64 mg/L | > 64 mg/L | > 64 mg/L | > 64 mg/L
CC[C@H]1OC(=O)[C@H](C)[C@@H](O[C@H]2C[C@@](C)(OC)[C@@H](O)[C@H](C)O2)[C@H](C)[C@@H](O[C@@H]2O[C@H](C)C[C@H]3[C@H]2OC(=O)N3CC)[C@](C)(OC)C[C@@H](C)C(=O)[C@H](C)[C@@H](O)[C@]1(C)O | > 64 mg/L | > 64 mg/L | > 64 mg/L | > 64 mg/L | > 64 mg/L
CCCN1C(=O)O[C@H]2[C@H](O[C@@H]3[C@@H](C)[C@H](O[C@H]4C[C@@](C)(OC)[C@@H](O)[C@H](C)O4)[C@@H](C)C(=O)O[C@H](CC)[C@@](C)(O)[C@H](O)[C@@H](C)C(=O)[C@H](C)C[C@@]3(C)OC)O[C@H](C)C[C@@H]21 | > 64 mg/L | > 64 mg/L | > 64 mg/L | > 64 mg/L | > 64 mg/L
CC[C@H]1OC(=O)[C@H](C)[C@@H](O[C@H]2C[C@@](C)(OC)[C@@H](O)[C@H](C)O2)[C@H](C)[C@@H](O[C@@H]2O[C@H](C)C[C@H]3[C@H]2OC(=O)N3Cc2ccccc2)[C@](C)(OC)C[C@@H](C)C(=O)[C@H](C)[C@@H](O)[C@]1(C)O | > 64 mg/L | > 64 mg/L | > 64 mg/L | > 64 mg/L | > 64 mg/L
CC[C@H]1OC(=O)[C@H](C)[C@@H](O[C@H]2C[C@@](C)(OC)[C@@H](O)[C@H](C)O2)[C@H](C)[C@@H](O[C@@H]2O[C@H](C)C[C@H]3[C@H]2OC(=O)N3CC)[C@](C)(O)C[C@@H](C)CN(C)[C@H](C)[C@@H](O)[C@]1(C)O | > 64 mg/L | > 64 mg/L | > 64 mg/L | > 64 mg/L | > 64 mg/L
CCCN1C(=O)O[C@H]2[C@H](O[C@@H]3[C@@H](C)[C@H](O[C@H]4C[C@@](C)(OC)[C@@H](O)[C@H](C)O4)[C@@H](C)C(=O)O[C@H](CC)[C@@](C)(O)[C@H](O)[C@@H](C)N(C)C[C@H](C)C[C@@]3(C)O)O[C@H](C)C[C@@H]21 | > 64 mg/L | > 64 mg/L | > 64 mg/L | > 64 mg/L | > 64 mg/L
CCCCCCN1C(=O)O[C@H]2[C@H](O[C@@H]3[C@@H](C)[C@H](O[C@H]4C[C@@](C)(OC)[C@@H](O)[C@H](C)O4)[C@@H](C)C(=O)O[C@H](CC)[C@@](C)(O)[C@H](O)[C@@H](C)N(C)C[C@H](C)C[C@@]3(C)O)O[C@H](C)C[C@@H]21 | > 64 mg/L | > 64 mg/L | > 64 mg/L | > 64 mg/L | > 64 mg/L
C=CCN1C(=O)O[C@H]2[C@H](O[C@@H]3[C@@H](C)[C@H](O[C@H]4C[C@@](C)(OC)[C@@H](O)[C@H](C)O4)[C@@H](C)C(=O)O[C@H](CC)[C@@](C)(O)[C@H](O)[C@@H](C)N(C)C[C@H](C)C[C@@]3(C)O)O[C@H](C)C[C@@H]21 | > 64 mg/L | > 64 mg/L | > 64 mg/L | > 64 mg/L | > 64 mg/L
CC[C@H]1OC(=O)[C@H](C)[C@@H](O[C@H]2C[C@@](C)(OC)[C@@H](O)[C@H](C)O2)[C@H](C)[C@@H](O[C@@H]2O[C@H](C)C[C@H](N(C)C)[C@H]2O)[C@](C)(OC)C[C@@H](C)C(=O)N[C@H](C)[C@@H](O)[C@]1(C)O | 1 mg/L (≈ 1.31 µM) | 0.5 mg/L (≈ 0.655 µM) | 16 mg/L (≈ 21 µM) | 4 mg/L (≈ 5.24 µM) | 32 mg/L (≈ 41.9 µM)
CC[C@H]1OC(=O)[C@H](C)[C@@H](O[C@H]2C[C@@](C)(OC)[C@@H](O)[C@H](C)O2)[C@H](C)[C@@H](O[C@@H]2O[C@H](C)C[C@H](N(C)C)[C@H]2O)[C@](C)(O)C[C@@H](C)CN(C)[C@H](C)[C@@H](O)[C@]1(C)O [AZITHROMYCIN] | < 0.125 mg/L | < 0.125 mg/L | 2 mg/L (≈ 2.67 µM) | < 0.125 mg/L | 1 mg/L (≈ 1.34 µM)
